Measurements taken from ChEMBL document CHEMBL4373711, “Development of 3,5-Dinitrophenyl-Containing 1,2,4-Triazoles and Their Trifluoromethyl Analogues as Highly Efficient Antitubercular Agents Inhibiting Decaprenylphosphoryl-β-d-ribofuranose 2'-Oxidase” (J Med Chem, 2019).
In brackets after ≈: the same amount, converted by molar mass. Activity calls are given as the source filed them. The calls are words filed in the database; no cut-off is given here.

Key:
[1] = system: Aspergillus flavus; experiment: Antifungal activity against Aspergillus flavus CCM 8363 at highest concentration measured after 24 to 48 hrs by alamar blue dye based broth microdilution assay; type: functional, organism-based
[2] = system: Mycobacterium avium; experiment: Antimycobacterial activity against Mycobacterium avium CNCTC My 330/88 after 21 days; type: functional; details: CNCTC My 330/88, 504 h
Summary of the method: (§1)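 M. avium was tested by microdilution in Šula's semisynthetic medium, with compounds dissolved in DMSO and serially diluted from 1000 down to 1. Inoculum was a 1.0 McFarland suspension diluted 10-5. Plates were incubated at 37 °C and read at 14 and 21 days. […] Isoniazid and rifampicin served as standards.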

[3] = system: Serratia marcescens; experiment: Antibacterial activity against Serratia marcescens at highest concentration measured after 24 to 48 hrs by alamar blue dye based broth microdilution assay; type: functional, organism-based
[4] = system: Pseudomonas aeruginosa; experiment: Antibacterial activity against Pseudomonas aeruginosa ATCC 27853 CCM 3955 at highest concentration measured after 24 to 48 hrs by alamar blue dye based broth microdilution assay; type: functional, organism-based
[5] = system: Mycobacterium kansasii; experiment: Antimycobacterial activity against Mycobacterium kansasii CNCTC My 235/80 after 14 days; type: functional; details: CNCTC My 235/80, 336 h
Summary of the method: (§2)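 Microdilution in Šula's semisynthetic medium; compounds in DMSO at 32–0.03 µM. Inoculum from 1.0 McFarland suspension diluted 10-4. […] Isoniazid and rifampicin as reference drugs.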

[6] = system: Staphylococcus epidermidis; experiment: Antibacterial activity against Staphylococcus epidermidis at highest concentration measured after 24 to 48 hrs by alamar blue dye based broth microdilution assay; type: functional, organism-based
[7] = system: Mycobacterium kansasii; experiment: Antimycobacterial activity against Mycobacterium kansasii CNCTC My 235/80 after 21 days; type: functional; details: CNCTC My 235/80, 504 h; summary of the method: as §2
[8] = system: Enterococcus faecalis; experiment: Antibacterial activity against Enterococcus faecalis ATCC 29212 CCM 4224 at highest concentration measured after 24 to 48 hrs by alamar blue dye based broth microdilution assay; type: functional, organism-based
[9] = system: Mycobacterium kansasii; experiment: Antimycobacterial activity against Mycobacterium kansasii 6509/96 after 21 days; type: functional; details: 6509/96, 504 h; summary of the method: as §2
[10] = system: Mycobacterium tuberculosis; experiment: Antimycobacterial activity against Mycobacterium tuberculosis H37Rv CNCTC My 331/88 after 21 days; type: functional; details: H37Rv CNCTC My 331/88, 504 h
Summary of the method: (§3)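 M. tuberculosis strains (H37Rv and clinical MDR/XDR isolates) tested by microdilution in Šula's semisynthetic medium. Compounds were dissolved in DMSO and tested at 32 to 0.03 µM in twofold steps. Inoculum was a 1.0 McFarland suspension diluted 10-3. Plates were incubated at 37 °C and read at 14 and 21 days.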

[11] = system: Mycobacterium avium; experiment: Antimycobacterial activity against Mycobacterium avium CNCTC My 330/88 after 14 days; type: functional; details: CNCTC My 330/88, 336 h; summary of the method: as §1
[12] = Cytotoxicity against human HepG2 cells assessed as cell viability at 30 uM after 48 hrs by CellTiter 96 aqueous one solution assay relative to control; type: cell-based; details: read-out: Activity
Summary of the method: (§4)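 HepG2 (DMEM, 10% FBS, 1 mM pyruvate) or A431 (DMEM, 10% FBS) seeded 10,000 cells/well, 24 h at 37 °C, 5% CO2, then 30 µM compound for 48 h. MTS reagent 60 min, absorbance 490 nm, background subtracted; 0.1% DMSO vehicle = 100%, 10% SDS = 0% viability.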

[13] = system: Mycobacterium tuberculosis; experiment: Antimycobacterial activity against XDR Mycobacterium tuberculosis Praha 131 after 21 days; type: functional; details: Praha 131, 504 h; summary of the method: as §3
[14] = system: Mycobacterium tuberculosis; experiment: Antimycobacterial activity against Mycobacterium tuberculosis H37Rv CNCTC My 331/88 after 14 days; type: functional; details: H37Rv CNCTC My 331/88, 336 h; summary of the method: as §3
[15] = system: A-431; experiment: Cytotoxicity against human A431 cells assessed as reduction in cell viability after 48 hrs by CellTiter 96 aqueous one solution assay; type: cell-based; details: A-431, 48 h
[16] = system: Candida parapsilosis; experiment: Antifungal activity against Candida parapsilosis ATCC 22019 CCM 8260 at highest concentration measured after 24 to 48 hrs by alamar blue dye based broth microdilution assay; type: functional, organism-based
[17] = system: Staphylococcus aureus; experiment: Antibacterial activity against methicillin-resistant Staphylococcus aureus subsp. aureus ATCC 43300 CCM 4750 at highest concentration measured after 24 to 48 hrs by alamar blue dye based broth microdilution assay; type: functional, organism-based
[18] = system: Candida albicans; experiment: Antifungal activity against Candida albicans ATCC 24433 CCM 8320 at highest concentration measured after 24 to 48 hrs by alamar blue dye based broth microdilution assay; type: functional, organism-based
[19] = system: Pichia kudriavzevii; experiment: Antifungal activity against Candida krusei ATCC 6258 CCM8271 at highest concentration measured after 24 to 48 hrs by alamar blue dye based broth microdilution assay; type: functional, organism-based
[20] = system: Staphylococcus aureus; experiment: Antibacterial activity against Staphylococcus aureus subsp. aureus ATCC 29213 CCM 4223 at highest concentration measured after 24 to 48 hrs by alamar blue dye based broth microdilution assay; type: functional, organism-based
[21] = system: Trichophyton interdigitale; experiment: Antifungal activity against Trichophyton interdigitale ATCC 9533 CCM 8377 at highest concentration measured after 72 to 120 hrs by alamar blue dye based broth microdilution assay; type: functional
[22] = system: Lichtheimia corymbifera; experiment: Antifungal activity against Lichtheimia corymbifera CCM 8077 at highest concentration measured after 24 to 48 hrs by alamar blue dye based broth microdilution assay; type: functional, organism-based
[23] = system: Mycobacterium kansasii; experiment: Antimycobacterial activity against Mycobacterium kansasii 6509/96 after 14 days; type: functional; details: 6509/96, 336 h; summary of the method: as §2
[24] = system: HepG2; experiment: Cytotoxicity against human HepG2 cells assessed as reduction in cell viability after 48 hrs by CellTiter 96 aqueous one solution assay; type: cell-based; details: HepG2, 48 h
[25] = system: Candida tropicalis; experiment: Antifungal activity against Candida tropicalis ATCC 750 CCM 8264 at highest concentration measured after 24 to 48 hrs by alamar blue dye based broth microdilution assay; type: functional, organism-based
[26] = system: Aspergillus fumigatus; experiment: Antifungal activity against Aspergillus fumigatus ATCC 204305 at highest concentration measured after 24 to 48 hrs by alamar blue dye based broth microdilution assay; type: functional, organism-based
[27] = system: Klebsiella pneumoniae; experiment: Antibacterial activity against Klebsiella pneumoniae at highest concentration measured after 24 to 48 hrs by alamar blue dye based broth microdilution assay; type: functional, organism-based
[28] = system: Mycobacterium kansasii; experiment: Antimycobacterial activity against Mycobacterium kansasii CNCTC My 235/80 after 7 days; type: functional; details: CNCTC My 235/80, 168 h; summary of the method: as §2
[29] = system: Escherichia coli; experiment: Antibacterial activity against Escherichia coli ATCC 25922 CCM 3954 at highest concentration measured after 24 to 48 hrs by alamar blue dye based broth microdilution assay; type: functional, organism-based
[30] = Cytotoxicity against human A431 cells assessed as cell viability at 30 uM after 48 hrs by CellTiter 96 aqueous one solution assay relative to control; type: cell-based, A-431; details: read-out: Activity; summary of the method: as §4
[31] = system: Mycobacterium tuberculosis; experiment: Antimycobacterial activity against XDR Mycobacterium tuberculosis Praha 131 after 14 days; type: functional; details: Praha 131, 336 h; summary of the method: as §3
[32] = system: Mycobacterium kansasii; experiment: Antimycobacterial activity against Mycobacterium kansasii 6509/96 after 7 days; type: functional; details: 6509/96, 168 h; summary of the method: as §2

Structure (SMILES) | Activity [1] | MIC99 [2] [µM] | Activity [3] | Activity [4] | MIC99 [5] [µM] | Activity [6] | MIC99 [7] [µM] | Activity [8] | MIC99 [9] [µM] | MIC99 [10] [µM] | MIC99 [11] [µM] | viability at 48 h, 30 µM [12] [%] | MIC99 [13] [µM] | MIC99 [14] [µM] | IC50 [15] [µM] | Activity [16] | Activity [17] | Activity [18] | Activity [19] | Activity [20] | other results
Cn1c(SCc2ccccc2)nnc1-c1cc([N+](=O)[O-])cc([N+](=O)[O-])c1 | inactive | 16 (≈ 5.94 µg/mL) | inactive | inactive | 0.25 (≈ 0.0928 µg/mL) | inactive | 0.25 (≈ 0.0928 µg/mL) | inactive | 0.25 (≈ 0.0928 µg/mL) | 0.03 (≈ 0.0111 µg/mL) | 16 (≈ 5.94 µg/mL) | 161 | 0.03 (≈ 0.0111 µg/mL) | 0.03 (≈ 0.0111 µg/mL) | > 30 | inactive | inactive | inactive | inactive | inactive | Activity [21]: inactive; Activity [22]: inactive; MIC99 [23]: 0.125 µM (≈ 0.0464 µg/mL); IC50 [24]: > 30 µM; Activity [25]: inactive; Activity [26]: inactive; Activity [27]: inactive; MIC99 [28]: 0.25 µM (≈ 0.0928 µg/mL); Activity [29]: inactive; viability at 48 h, 30 µM [30]: 108%; MIC99 [31]: 0.03 µM (≈ 0.0111 µg/mL); MIC99 [32]: 0.06 µM (≈ 0.0223 µg/mL)
Cn1c(SCc2ccc(Cl)c(Cl)c2)nnc1-c1cc([N+](=O)[O-])cc([N+](=O)[O-])c1 | inactive | > 500 | inactive | inactive | 0.25 (≈ 0.11 µg/mL) | inactive | 0.5 (≈ 0.22 µg/mL) | inactive | 0.125 (≈ 0.055 µg/mL) | 0.06 (≈ 0.0264 µg/mL) | > 500 | 110 | 0.06 (≈ 0.0264 µg/mL) | 0.06 (≈ 0.0264 µg/mL) | > 30 | inactive | inactive | inactive | inactive | inactive | Activity [21]: inactive; Activity [22]: inactive; MIC99 [23]: 0.125 µM (≈ 0.055 µg/mL); IC50 [24]: > 30 µM; Activity [25]: inactive; Activity [26]: inactive; Activity [27]: inactive; MIC99 [28]: 0.125 µM (≈ 0.055 µg/mL); Activity [29]: inactive; viability at 48 h, 30 µM [30]: 92%; MIC99 [31]: 0.06 µM (≈ 0.0264 µg/mL); MIC99 [32]: 0.06 µM (≈ 0.0264 µg/mL)
O=[N+]([O-])c1cc(-c2nnc(SCc3ccc(Br)cc3)n2Cc2ccccc2)cc([N+](=O)[O-])c1 | inactive | 62 (≈ 32.6 µg/mL) | inactive | inactive | 0.25 (≈ 0.132 µg/mL) | inactive | 0.25 (≈ 0.132 µg/mL) | inactive | 0.25 (≈ 0.132 µg/mL) | 0.25 (≈ 0.132 µg/mL) | 62 (≈ 32.6 µg/mL) | 104 | 0.25 (≈ 0.132 µg/mL) | 0.125 (≈ 0.0658 µg/mL) | > 30 | inactive | inactive | inactive | inactive | inactive | Activity [21]: inactive; Activity [22]: inactive; MIC99 [23]: 0.125 µM (≈ 0.0658 µg/mL); IC50 [24]: > 30 µM; Activity [25]: inactive; Activity [26]: inactive; Activity [27]: inactive; MIC99 [28]: 0.125 µM (≈ 0.0658 µg/mL); Activity [29]: inactive; viability at 48 h, 30 µM [30]: 110%; MIC99 [31]: 0.125 µM (≈ 0.0658 µg/mL); MIC99 [32]: 0.125 µM (≈ 0.0658 µg/mL)
